Experimental data published in ChEMBL document CHEMBL4346701, “Synthesis and biological evaluation of tryptophan-derived rhodanine derivatives as PTP1B inhibitors and anti-bacterial agents” (Eur J Med Chem, 2019).
Values after ≈ are worked out from the molar mass of the structure shown.

Experiments:
[1] = molecular target: T1, Tyrosine-protein phosphatase non-receptor type 1 (Homo sapiens, UniProt P18031); experiment: Inhibition of human recombinant GST-tagged PTP1B expressed in Escherichia coli BL21 (DE3) using pNPP as substrate measured for 2 mins by colorimetric analysis
T1 sequence (P18031 whole entry): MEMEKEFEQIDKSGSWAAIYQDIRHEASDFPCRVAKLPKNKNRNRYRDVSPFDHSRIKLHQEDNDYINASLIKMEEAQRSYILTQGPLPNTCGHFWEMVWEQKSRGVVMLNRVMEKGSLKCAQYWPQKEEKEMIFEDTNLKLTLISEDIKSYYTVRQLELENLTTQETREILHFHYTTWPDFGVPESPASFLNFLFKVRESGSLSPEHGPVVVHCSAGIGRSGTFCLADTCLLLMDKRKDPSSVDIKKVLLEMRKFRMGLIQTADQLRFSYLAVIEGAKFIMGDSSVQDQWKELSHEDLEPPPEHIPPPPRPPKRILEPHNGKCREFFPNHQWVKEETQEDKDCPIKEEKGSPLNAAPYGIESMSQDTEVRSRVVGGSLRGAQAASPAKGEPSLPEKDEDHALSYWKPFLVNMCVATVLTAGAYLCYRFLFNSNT

Staphylococcus aureus [2] = experiment: Antibacterial activity against Staphylococcus aureus RN4220 assessed as reduction in bacterial cell growth incubated for 24 hrs by ELISA; assay type: functional; settings: RN4220, 24 h
Method in brief: (§1)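 MICs determined by serial dilution in 96-well microtiter plates. The strain panel included Gram-positive S. aureus strains and multidrug-resistant clinical isolates. Gatifloxacin, moxifloxacin, norfloxacin and oxacillin served as antibacterial positive controls.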

Staphylococcus aureus [3] = experiment: Antibacterial activity against Staphylococcus aureus KCTC209 assessed as reduction in bacterial cell growth incubated for 24 hrs by ELISA; assay type: functional; settings: KCTC209, 24 h; method in brief: as §1
Staphylococcus aureus [4] = experiment: Antibacterial activity against Staphylococcus aureus KCTC503 assessed as reduction in bacterial cell growth incubated for 24 hrs by ELISA; assay type: functional; settings: KCTC503, 24 h; method in brief: as §1
Streptococcus mutans = experiment: Antibacterial activity against Streptococcus mutans KCTC3289 assessed as reduction in bacterial cell growth incubated for 24 hrs by ELISA; assay type: functional; settings: KCTC3289, 24 h
Method in brief: (§2)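 MIC determined by serial dilution in 96-well microtiter plates. Strains used were E. coli 1924 and P. aeruginosa 2742 (Gram-negative), S. mutans 3289 (Gram-positive) and the fungus C. albicans 7535. Gatifloxacin, moxifloxacin, norfloxacin and oxacillin served as antibacterial reference agents, and fluconazole as the antifungal reference.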

Escherichia coli = experiment: Antibacterial activity against Escherichia coli 1924 assessed as reduction in bacterial cell growth incubated for 24 hrs by ELISA; assay type: functional; settings: Escherichia coli, 1924, 24 h; method in brief: as §2
Pseudomonas aeruginosa = experiment: Antibacterial activity against Pseudomonas aeruginosa 2742 assessed as reduction in bacterial cell growth incubated for 24 hrs by ELISA; assay type: functional; settings: Pseudomonas aeruginosa, 2742, 24 h; method in brief: as §2
Candida albicans = experiment: Antifungal activity against Candida albicans 7535 assessed as reduction in bacterial cell growth incubated for 24 hrs by ELISA; assay type: functional; settings: Candida albicans, 7535, 24 h; method in brief: as §2
Staphylococcus aureus [5] = experiment: Antibacterial activity against Methicillin-resistant Staphylococcus aureus CCARM 3167 assessed as reduction in bacterial cell growth incubated for 24 hrs by ELISA; assay type: functional; settings: CCARM 3167, 24 h; method in brief: as §1
Staphylococcus aureus [6] = experiment: Antibacterial activity against Methicillin-resistant Staphylococcus aureus CCARM 3506 assessed as reduction in bacterial cell growth incubated for 24 hrs by ELISA; assay type: functional; settings: CCARM 3506, 24 h; method in brief: as §1
Staphylococcus aureus [7] = experiment: Antibacterial activity against Quinolone-resistant Staphylococcus aureus CCARM 3505 assessed as reduction in bacterial cell growth incubated for 24 hrs by ELISA; assay type: functional; settings: CCARM 3505, 24 h; method in brief: as §1
Staphylococcus aureus [8] = experiment: Antibacterial activity against Quinolone-resistant Staphylococcus aureus CCARM 3519 assessed as reduction in bacterial cell growth incubated for 24 hrs by ELISA; assay type: functional; settings: CCARM 3519, 24 h; method in brief: as §1

`O=C(O)C(Cc1c[nH]c2ccccc12)N1C(=O)/C(=C/c2cccc(OCc3ccccc3)c2)SC1=S` (stereo not given) showed an IC50 [1] of 8230 nM, an MIC (Staphylococcus aureus [2]) of 4 µg/mL (≈ 7.77 µM) and an MIC (Staphylococcus aureus [3]) of 8 µg/mL (≈ 15.5 µM). It also gave an MIC (Staphylococcus aureus [4]) of 8 µg/mL (≈ 15.5 µM), an MIC (Streptococcus mutans) of 8 µg/mL (≈ 15.5 µM) and an MIC (Escherichia coli) of 8 µg/mL (≈ 15.5 µM). For the same molecule, the MIC (Pseudomonas aeruginosa) was > 64 µg/mL, the MIC (Candida albicans) was > 64 µg/mL and the MIC (Staphylococcus aureus [5]) was 8 µg/mL (≈ 15.5 µM). For the same molecule, the MIC (Staphylococcus aureus [6]) was 8 µg/mL (≈ 15.5 µM), the MIC (Staphylococcus aureus [7]) was 8 µg/mL (≈ 15.5 µM) and the MIC (Staphylococcus aureus [8]) was 8 µg/mL (≈ 15.5 µM).

With `O=C(O)C(Cc1c[nH]c2ccccc12)N1C(=O)/C(=C/c2ccc3cc(OCc4ccccc4Cl)ccc3c2)SC1=S` (stereo not given) the IC50 [1] was 800 nM, the MIC (Staphylococcus aureus [2]) was 4 µg/mL (≈ 6.68 µM) and the MIC (Streptococcus mutans) was 2 µg/mL (≈ 3.34 µM). For the same molecule, the MIC (Escherichia coli) was 4 µg/mL (≈ 6.68 µM), the MIC (Pseudomonas aeruginosa) was > 64 µg/mL and the MIC (Candida albicans) was > 64 µg/mL. It also gave an MIC (Staphylococcus aureus [5]) of 2 µg/mL (≈ 3.34 µM), an MIC (Staphylococcus aureus [6]) of 4 µg/mL (≈ 6.68 µM) and an MIC (Staphylococcus aureus [7]) of 4 µg/mL (≈ 6.68 µM). It also gave an MIC (Staphylococcus aureus [8]) of 4 µg/mL (≈ 6.68 µM).

For `O=C(O)CN1C(=O)/C(=C/c2ccc3cc(OCc4ccc(F)cc4)ccc3c2)SC1=S`, the MIC (Staphylococcus aureus [2]) was 4 µg/mL (≈ 8.82 µM), the MIC (Staphylococcus aureus [4]) was 4 µg/mL (≈ 8.82 µM) and the MIC (Escherichia coli) was > 64 µg/mL. The MIC (Pseudomonas aeruginosa) was > 64 µg/mL, the MIC (Candida albicans) was > 64 µg/mL and the MIC (Staphylococcus aureus [5]) was 4 µg/mL (≈ 8.82 µM). The MIC (Staphylococcus aureus [6]) was 2 µg/mL (≈ 4.41 µM), the MIC (Staphylococcus aureus [7]) was 4 µg/mL (≈ 8.82 µM) and the MIC (Staphylococcus aureus [8]) was 4 µg/mL (≈ 8.82 µM).

For `Cc1onc(-c2ccccc2)c1C(=O)N[C@@H]1C(=O)N2[C@@H]1SC(C)(C)[C@@H]2C(=O)O` [OXACILLIN], the MIC (Staphylococcus aureus [5]) was > 64 µg/mL, the MIC (Staphylococcus aureus [6]) was > 64 µg/mL and the MIC (Staphylococcus aureus [7]) was 1 µg/mL (≈ 2.49 µM). The MIC (Staphylococcus aureus [8]) was 1 µg/mL (≈ 2.49 µM).

With `COc1ccc(COc2ccc3cc(/C=C4\SC(=S)N(C(Cc5c[nH]c6ccccc56)C(=O)O)C4=O)ccc3c2)cc1` (stereo not given) the IC50 [1] was 1450 nM, the MIC (Staphylococcus aureus [2]) was 8 µg/mL (≈ 13.5 µM) and the MIC (Streptococcus mutans) was 8 µg/mL (≈ 13.5 µM). For the same molecule, the MIC (Escherichia coli) was 16 µg/mL (≈ 26.9 µM), the MIC (Pseudomonas aeruginosa) was > 64 µg/mL and the MIC (Candida albicans) was > 64 µg/mL. The MIC (Staphylococcus aureus [5]) was 8 µg/mL (≈ 13.5 µM), the MIC (Staphylococcus aureus [6]) was 8 µg/mL (≈ 13.5 µM) and the MIC (Staphylococcus aureus [7]) was 8 µg/mL (≈ 13.5 µM). The MIC (Staphylococcus aureus [8]) was 8 µg/mL (≈ 13.5 µM).

For `O=C(O)C(Cc1c[nH]c2ccccc12)N1C(=O)/C(=C/c2ccc3cc(OCc4cccc(Cl)c4)ccc3c2)SC1=S` (stereo not given), the IC50 [1] was 720 nM, the MIC (Staphylococcus aureus [2]) was 4 µg/mL (≈ 6.68 µM) and the MIC (Streptococcus mutans) was 2 µg/mL (≈ 3.34 µM). The MIC (Escherichia coli) was 2 µg/mL (≈ 3.34 µM), the MIC (Pseudomonas aeruginosa) was > 64 µg/mL and the MIC (Candida albicans) was > 64 µg/mL. It also gave an MIC (Staphylococcus aureus [5]) of 2 µg/mL (≈ 3.34 µM), an MIC (Staphylococcus aureus [6]) of 4 µg/mL (≈ 6.68 µM) and an MIC (Staphylococcus aureus [7]) of 8 µg/mL (≈ 13.4 µM). It also gave an MIC (Staphylococcus aureus [8]) of 8 µg/mL (≈ 13.4 µM).

`COc1c(N2C[C@@H]3CCCN[C@@H]3C2)c(F)cc2c(=O)c(C(=O)O)cn(C3CC3)c12` [MOXIFLOXACIN] was tested, and the MIC (Staphylococcus aureus [2]) was 0.25 µg/mL (≈ 0.623 µM), the MIC (Staphylococcus aureus [4]) was 2 µg/mL (≈ 4.98 µM) and the MIC (Streptococcus mutans) was 0.25 µg/mL (≈ 0.623 µM). The MIC (Candida albicans) was 0.5 µg/mL (≈ 1.25 µM) and the MIC (Staphylococcus aureus [8]) was 4 µg/mL (≈ 9.96 µM).

Work on `OC(Cn1cncn1)(Cn1cncn1)c1ccc(F)cc1F` [FLUCONAZOLE] yielded an MIC (Candida albicans) of 1 µg/mL (≈ 3.27 µM).

In the case of `COc1c(N2CCNC(C)C2)c(F)cc2c(=O)c(C(=O)O)cn(C3CC3)c12` (stereo not given) [GATIFLOXACIN], the MIC (Staphylococcus aureus [2]) is reported as 0.25 µg/mL (≈ 0.666 µM), the MIC (Staphylococcus aureus [3]) is reported as 2 µg/mL (≈ 5.33 µM) and the MIC (Staphylococcus aureus [4]) is reported as 4 µg/mL (≈ 10.7 µM). For the same molecule, the MIC (Streptococcus mutans) was 0.25 µg/mL (≈ 0.666 µM), the MIC (Escherichia coli) was 2 µg/mL (≈ 5.33 µM) and the MIC (Pseudomonas aeruginosa) was 1 µg/mL (≈ 2.66 µM). It also gave an MIC (Staphylococcus aureus [5]) of 2 µg/mL (≈ 5.33 µM), an MIC (Staphylococcus aureus [6]) of 2 µg/mL (≈ 5.33 µM) and an MIC (Staphylococcus aureus [7]) of 8 µg/mL (≈ 21.3 µM). The MIC (Staphylococcus aureus [8]) was 4 µg/mL (≈ 10.7 µM).

`CCn1cc(C(=O)O)c(=O)c2cc(F)c(N3CCNCC3)cc21` [NORFLOXACIN] was tested, and the MIC (Staphylococcus aureus [5]) was 8 µg/mL (≈ 25.1 µM), the MIC (Staphylococcus aureus [6]) was 4 µg/mL (≈ 12.5 µM) and the MIC (Staphylococcus aureus [7]) was > 64 µg/mL. For the same molecule, the MIC (Staphylococcus aureus [8]) was > 64 µg/mL.

For `COc1ccccc1COc1ccc2cc(/C=C3\SC(=S)N(C(Cc4c[nH]c5ccccc45)C(=O)O)C3=O)ccc2c1` (stereo not given), the IC50 [1] was 1530 nM, the MIC (Staphylococcus aureus [2]) was 8 µg/mL (≈ 13.5 µM) and the MIC (Streptococcus mutans) was 8 µg/mL (≈ 13.5 µM). The MIC (Escherichia coli) was 16 µg/mL (≈ 26.9 µM), the MIC (Pseudomonas aeruginosa) was > 64 µg/mL and the MIC (Candida albicans) was > 64 µg/mL. It also gave an MIC (Staphylococcus aureus [5]) of 8 µg/mL (≈ 13.5 µM), an MIC (Staphylococcus aureus [6]) of 8 µg/mL (≈ 13.5 µM) and an MIC (Staphylococcus aureus [7]) of 8 µg/mL (≈ 13.5 µM). The MIC (Staphylococcus aureus [8]) was 8 µg/mL (≈ 13.5 µM).

`O=C(O)C(Cc1c[nH]c2ccccc12)N1C(=O)/C(=C/c2ccc3cc(OCc4ccccc4)ccc3c2)SC1=S` (stereo not given) gave an IC50 [1] of 820 nM, an MIC (Staphylococcus aureus [2]) of 8 µg/mL (≈ 14.2 µM) and an MIC (Streptococcus mutans) of 8 µg/mL (≈ 14.2 µM). For the same molecule, the MIC (Escherichia coli) was 8 µg/mL (≈ 14.2 µM), the MIC (Pseudomonas aeruginosa) was > 64 µg/mL and the MIC (Candida albicans) was > 64 µg/mL. It also gave an MIC (Staphylococcus aureus [5]) of 8 µg/mL (≈ 14.2 µM), an MIC (Staphylococcus aureus [6]) of 8 µg/mL (≈ 14.2 µM) and an MIC (Staphylococcus aureus [7]) of 4 µg/mL (≈ 7.08 µM). It also gave an MIC (Staphylococcus aureus [8]) of 8 µg/mL (≈ 14.2 µM).

`COc1cccc(COc2ccc3cc(/C=C4\SC(=S)N(C(Cc5c[nH]c6ccccc56)C(=O)O)C4=O)ccc3c2)c1` (stereo not given) gave an IC50 [1] of 1670 nM, an MIC (Staphylococcus aureus [2]) of 8 µg/mL (≈ 13.5 µM) and an MIC (Streptococcus mutans) of 8 µg/mL (≈ 13.5 µM). For the same molecule, the MIC (Escherichia coli) was 16 µg/mL (≈ 26.9 µM), the MIC (Pseudomonas aeruginosa) was > 64 µg/mL and the MIC (Candida albicans) was > 64 µg/mL. It also gave an MIC (Staphylococcus aureus [5]) of 8 µg/mL (≈ 13.5 µM), an MIC (Staphylococcus aureus [6]) of 16 µg/mL (≈ 26.9 µM) and an MIC (Staphylococcus aureus [7]) of 8 µg/mL (≈ 13.5 µM). For the same molecule, the MIC (Staphylococcus aureus [8]) was 16 µg/mL (≈ 26.9 µM).
